Source: ChEMBL document CHEMBL1123830, “gamma-Aminobutyric acid esters. 3. Synthesis, brain uptake, and pharmacological properties of C-18 glyceryl lipid esters of GABA with varying degree of unsaturation” (J Med Chem, 1987)

Key:
[1] = Partition coefficient in octanol/water system was determined using [14C]-labeled compounds.; type: physicochemical
Mus musculus [2] = experiment: Percentage decrease in general motor activity with respect to vehicle-injected control in mice at a dose of 30 mg/kg after ip administration; type: functional; settings: route intraperitoneal
Mus musculus [3] = experiment: Tested for the quanitity of [14C]-labeled (radioactivity) compound taken up into the brain following subcutaneous injection at a 44 mg/kg; type: functional
Method in brief: (§1)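 Male Balb-c mice (20 ± 2 g) received ¹⁴C-labeled lipid (label on the GABA portion) sc, as diacetate salt or free amine, in 15% propylene glycol in water. Killed at 5 min; brain and liver weighed and homogenized in SDS/EDTA phosphate buffer (pH 7.6), then scintillation counted. nmol/g computed from total radioactivity. BPI = ([brain]/[liver]) × 100. Mean ± SD of three, or two, measurements.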

Mus musculus [4] = experiment: Tested for the quanitity of [14C]-labeled (radioactivity) compound taken up into the liver following subcutaneous injection at a 44 mg/kg; type: functional; method in brief: as §1
[5] = Ratio of the amount in brain as a percent of that present in liver at 5 min is expressed as Brain penetration index (BPI); type: functional; method in brief: as §1
[6] = Brain-uptake index (BUI) was determined for the compound in rat; type: functional
Method in brief: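 Rat carotid bolus: male Sprague-Dawley rats (200-300 g) under deep Nembutal anesthesia received a 0.15-mL bolus of ³H2O plus ¹⁴C-labeled compound in 0.01 M HEPES (pH 7.4) into the right carotid artery. Decapitated 5 s later; ipsilateral forebrain homogenized in SDS/urea/EDTA/phosphate buffer (pH 7.4). Duplicate aliquots counted by scintillation, corrected for quench and spillover. BUI = (¹⁴C/³H cpm) brain / (¹⁴C/³H cpm) injectate. Values uncorrected.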

Mus musculus [7] = experiment: Tested for the quanitity of [14C]-labeled (radioactivity) compound taken up into the brain following subcutaneous injection at a 36 mg/kg; type: functional; method in brief: as §1
Mus musculus [8] = experiment: Tested for the quanitity of [14C]-labeled (radioactivity) compound taken up into the liver following subcutaneous injection at a 36 mg/kg; type: functional; method in brief: as §1
[9] = Partition coefficient in octanol/water system was determined; type: physicochemical
Mus musculus [10] = experiment: Tested for the quanitity of [14C]-labeled (radioactivity) compound taken up into the liver following subcutaneous injection at a 100 mg/kg; type: functional
Mus musculus [11] = experiment: Tested for the quanitity of [14C]-labeled (radioactivity) compound taken up into the brain following subcutaneous injection at a 100 mg/kg; type: functional
Mus musculus [12] = experiment: Tested for the quanitity of [14C]-labeled (radioactivity) compound taken up into the liver following subcutaneous injection at a 41 mg/kg; type: functional; method in brief: as §1
Mus musculus [13] = experiment: Tested for the quanitity of [14C]-labeled (radioactivity) compound taken up into the brain following subcutaneous injection at a 41 mg/kg; type: functional; method in brief: as §1
Mus musculus [14] = experiment: Tested for the quanitity of [14C]-labeled (radioactivity) compound taken up into the liver following subcutaneous injection t a 54 mg/kg; type: functional; method in brief: as §1
Mus musculus [15] = experiment: Tested for the quanitity of [14C]-labeled (radioactivity) compound taken up into the brain following subcutaneous injection at a 54 mg/kg; type: functional; method in brief: as §1
Mus musculus [16] = experiment: Tested for the quanitity of [14C]-labeled (radioactivity) compound taken up into the brain following subcutaneous injection at a 40 mg/kg; type: functional; method in brief: as §1
Mus musculus [17] = experiment: Tested for the quanitity of [14C]-labeled (radioactivity) compound taken up into the liver following subcutaneous injection at a 40 mg/kg; type: functional; method in brief: as §1
Mus musculus [18] = experiment: Tested for the quanitity of [14C]-labeled (radioactivity) compound taken up into the liver following subcutaneous injection; type: functional
Mus musculus [19] = experiment: Tested for the quanitity of [14C]-labeled (radioactivity) compound taken up into the brain following subcutaneous injection; type: functional

Row | SMILES | K [1] | Decrease (Mus musculus [2]) [%] | BPI [5] [%] | BUI [6] | also measured
1 | CCCCCCCC/C=C/CCCCCCCC(=O)OCC(COC(=O)CCCN)OC(=O)CCCN (stereo unspecified) | 6 | 74 | 17 | 53.2 | Activity (Mus musculus [7]): 1.07 nM/g; Activity (Mus musculus [8]): 6.32 nM/g
2 | CC/C=C/C/C=C/C/C=C/CCCCCCCC(=O)OCC(COC(=O)CCCN)OC(=O)CCCN (stereo in doubt) |  |  | 75 | 31.5 | K [9]: 2.13; Activity (Mus musculus [10]): 3.79 nM/g; Activity (Mus musculus [11]): 2.81 nM/g
3 | CCCCC/C=C/C/C=C/CCCCCCCC(=O)OCC(COC(=O)CCCN)OC(=O)CCCN (stereo in doubt; 3c (L2G2)) |  |  | 97 | 25.9 | K [9]: 4.2; Activity (Mus musculus [12]): 8 nM/g; Activity (Mus musculus [13]): 7.74 nM/g
4 | CCCCC/C=C/C/C=C/CCCCCCCC(=O)OCC(COC(=O)CCCN)OC(=O)CCCN (stereo in doubt; 3c) |  | 89.3 | 14 |  | Activity (Mus musculus [14]): 9.19 nM/g; Activity (Mus musculus [15]): 1.32 nM/g
5 | CC/C=C/C/C=C/C/C=C/CCCCCCCC(=O)OCC(COC(=O)CCCN)OC(=O)CCCN (stereo in doubt; 3d) |  | 82.6 | 15 |  | Activity (Mus musculus [16]): 1.07 nM/g; Activity (Mus musculus [17]): 7.86 nM/g

More lines, main results first:

Row | K [1] | SMILES | Decrease (Mus musculus [2]) [%] | BPI [5] [%] | BUI [6] | also measured
6 | 8.6 | CCCCCCCCCCCCCCCCCC(=O)OCC(COC(=O)CCCN)OC(=O)CCCN (stereo unspecified) | 62.1 | 28 | 45.1 | Activity (Mus musculus [3]): 1.89 nM/g; Activity (Mus musculus [4]): 6.92 nM/g
7 | 0.004 | NCCCC(=O)O [GAMMA-AMINOBUTYRIC ACID] | 62.1 | 0.96 | 2 | Activity (Mus musculus [18]): 4.2 nM/g; Activity (Mus musculus [19]): 0.041 nM/g
